Experimental data from different studies.
ABHD6: Monoacylglycerol lipase ABHD6 (ABHD6, Homo sapiens, UniProt Q9BV23)
HTR5A: 5-hydroxytryptamine receptor 5A (HTR5A, Homo sapiens, UniProt P47898)

`Cc1ccc(Cc2ccc3c(c2)CN(C(=O)[C@@H](N)Cc2c(C)cc(O)cc2C)CC3)cc1` gave a Ki of 0.114 µM (Mu-type opioid receptor (Oprm1, Rattus norvegicus, UniProt P33535); ligand displacement, radioligand; cell membranes).
`CC(=O)N[C@@H](CO)C(=O)N[C@@H](Cc1ccccc1)C(=O)N[C@@H](CCC(=O)O)C(=O)N[C@@H](Cc1ccccc1Cl)C(=O)N1CCC[C@H]1C(=O)N1CCC[C@H]1C(=O)N1CCC[C@H]1C(=O)N1CCC[C@H]1C(=O)N[C@H](C(=O)N[C@@H](CCC(=O)O)C(=O)N[C@@H](CC(=O)O)C(=O)N[C@@H](CCC(=O)O)C(=O)N[C@@H](CC(C)C)C(N)=O)[C@@H](C)O` has a Kd of 1.5 µM (Vasodilator-stimulated phosphoprotein (VASP, Homo sapiens, UniProt P50552); binding, fluorescence).
For `Cc1ccc(N(C)C(=O)Oc2nsnc2N2CCCCC2)cc1`, the IC50 was 0.15 µM (ABHD6; enzyme activity, inhibitor, fluorescence; lysate).
The EC50 of `COc1cc(C(=O)N2CC[C@@H](O)[C@@H](N)C2)cc2nc(-c3cc4ccccc4n3CC3CC3)n(C)c12` is reported as greater than 50.1 µM (Nuclear receptor subfamily 1 group I member 2 (NR1I2, Homo sapiens, UniProt O75469); reporter gene, agonist, luciferase).
With `O=P(O)(O)Oc1ccccc1OP(=O)(O)O` the Ki was 18 µM (Signal transducer and activator of transcription 6, SH2 (Homo sapiens, UniProt P42226); ligand displacement, FP).
With `CN(C(=O)Oc1nsnc1N1CCCCC1)C1CCCCCCC1` the IC50 was 0.072 µM (ABHD6; enzyme activity, inhibitor, fluorescence; lysate).
The IC50 of `CC(CCc1ccc(O)cc1)NCCc1ccc(O)c(O)c1` (stereo not drawn) is reported as 2.42 µM (D(4) dopamine receptor (DRD4, Homo sapiens, UniProt P21917); ligand displacement, radioligand).
`O=C(Nc1cccc(-c2ccn3c(CC4CC4)nnc3c2C(F)(F)F)c1)c1ccc(S(=O)(=O)F)cc1` has an EC50 of greater than 50.1 µM (Metabotropic glutamate receptor 8 (GRM8, Homo sapiens, UniProt O00222); calcium signal, agonist).
`CN(C(=O)Oc1nsnc1N1CCCCC1)C1CCCCCC1` has an IC50 of 0.0427 µM (ABHD6; enzyme activity, inhibitor, fluorescence; lysate).
`CN(Cc1ccc(NC(=O)C2=Cc3cc(-c4ccc(OCCCF)cc4)ccc3CCC2)cc1)C1CCOCC1` gave a Ki of 5.01 µM (HTR5A; ligand displacement, radioligand).
With `CN(C(=O)Oc1nsnc1N1CCCCC1)c1ccc([N+](=O)[O-])cc1` the IC50 was 1.25 µM (ABHD6; enzyme activity, inhibitor, fluorescence; lysate).
`CNc1nc2cc(OCCCCN3CCN(c4cccc(Cl)c4Cl)CC3)ccc2s1` gave a Ki of 1.3 µM (HTR5A; ligand displacement, radioligand).
